Laboratory results published in publication PMC6369923 (Journal of immunology (Baltimore, Md. : 1950), 2019).
Ends that are not written are not given here.

What was measured:
[1] = test system: MRGPRX2 (HTLA-MRGPRX2 cells); assay: Ca2+ mobilization in HTLA-MRGPRX2 cells; assay type: cell-based; settings: compound 48/80 30 μg/mL, AG-30/5C 10 μM, Icatibant 30 μg/mL; FLIPR-Tetra; representative traces
In short: (§1)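 HTLA cells (HEK-293T stably expressing β-arrestin2-TEV) were stably transfected with the MRGPRX2-Tango or MRGPRX4-Tango plasmid, and a single-cell-derived clone was checked for receptor expression by anti-FLAG flow cytometry. Cells were plated at 10^4 per well on collagen and grown 24 h at 37°C, then loaded with Calcium 6 dye for 2 h at 37°C. After 1 h equilibration at room temperature, test compound was added and fluorescence imaged every 1 s for 5 min on FLIPR-Tetra.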

[2] = test system: MRGPRX2 (HTLA-MRGPRX2 cells); settings: cited from earlier work
[3] = test system: MRGPRX2 (RBL-2H3 cells stably expressing MRGPRX2); assay: RBL-MRGPRX2 degranulation; assay type: cell-based
In short: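 RBL-2H3 cells stably expressing MRGPRX2 were kept in 1 mg/mL G418. Cells were seeded at 5 × 10^4 per well and cultured overnight with or without pertussis toxin (100 ng/mL, 16 h), then washed twice into HEPES buffer with 0.1% BSA. Optional resveratrol was 100 μM for 5 min. Cells were stimulated with test compound for 30 min at 37°C, and β-hexosaminidase release was measured with 1 mM PNAG (1 h, 37°C) at A405 as percent of total.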

[4] = test system: MRGPRX2 (RBL-MRGPRX2 cells); assay: Ca2+ mobilization in RBL-MRGPRX2 cells; assay type: cell-based; settings: PTx 100 ng/mL, 16 h, Indo-1, agonist compound 48/80 1 μg/mL, AG-30/5C 1 μM or Icatibant 20 μg/mL, representative traces
[5] = treatment of hereditary angioedema; cited from earlier work
MRGPRX2 (human MC) = settings: cited from earlier work
MRGPRX2 = settings: LL-37 as agonist; cited from earlier work
[6] = mice; cited from earlier work
[7] = test system: LAD2 cells (human MC line, endogenously expressing MRGPRX2); assay: LAD2 degranulation; assay type: cell-based; settings: resveratrol 100 μM, 5 min, 30 min
In short: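 LAD2 cells were grown in StemPro-34 with rhSCF (100 ng/mL), washed, and seeded at 10^4 per well in HEPES buffer with 0.1% BSA. Where used, resveratrol pretreatment was 100 μM for 5 min, followed by stimulation with test compound for 30 min at 37°C. Supernatant or Triton X-100 lysate of unstimulated cells (total) was incubated with 1 mM PNAG for 1 h at 37°C, stopped with carbonate buffer, and read at A405. Result is percent β-hexosaminidase release; three experiments.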

[8] = test system: MRGPRX2 (HTLA-MRGPRX2 cells); assay: Tango assay; assay type: cell-based; settings: resveratrol 100 μM, 5 min
In short: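 HTLA cells (HEK-293T expressing β-arrestin2-TEV) stably transfected with MRGPRX2-Tango; single-cell clone, surface FLAG checked by flow. 50,000 cells/well on poly-L-lysine, triplicate, antibiotic-free medium, 6 h at 37°C; resveratrol 100 μM 5 min where used, then agonist 16 h at 37°C; Bright-Glo luminescence. Ca2+: Calcium 6 dye 2 h 37°C, 1 h room temperature, FLIPR read every 1 s for 5 min. Mean ± SEM, three experiments.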

[9] = test system: IgE-mediated MC degranulation; settings: cited from earlier work
[10] = test system: MRGPRX4 (HTLA-MRGPRX4 cells); assay: Ca2+ mobilization in HTLA-MRGPRX4 cells; assay type: cell-based; settings: nateglinide 30 μM, AG-30/5C 10 μM, compound 48/80 30 μg/mL; FLIPR-Tetra; representative traces
In short: as §1

[11] = test system: MRGPRX4 (HTLA-MRGPRX4 cells); assay: Tango assay; assay type: cell-based; settings: nateglinide 30 μM, 16 h, 37°C, three experiments
In short: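 Tango line from HTLA cells (HEK-293T with β-arrestin2-TEV) stably transfected with MRGPRX4-Tango, single-cell cloned, surface FLAG confirmed by flow. Cells plated at 50,000/well on poly-L-lysine in triplicate, antibiotic-free medium, 6 h at 37°C, then agonist 16 h at 37°C; Bright-Glo luminescence. Ca2+ traces: Calcium 6 loading 2 h 37°C, 1 h room-temperature equilibration, FLIPR imaging every 1 s over 5 min.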

For Icatibant, which “peak Ca2+ mobilization, high concentration” value [1] is on record?
The value was “induced Ca^2+ mobilization although the peak was much shorter than compound 48/80”.

What about the “β-arrestin-mediated gene expression (literature)” value ([2]; HTLA cells expressing MRGPRX2-Tango) of the same molecule?
Its value is “does not activate β-arrestin-mediated gene expression”.

And the “effect of pertussis toxin on agonist-induced degranulation” value ([3]; RBL-MRGPRX2, PTx 100 ng/mL, 16 h, agonist compound 48/80 1 μg/mL or AG-30/5C 1 μM (p ≤ 0.001), or Icatibant 20 μg/mL)?
Its value is “completely blocked”.

What about the “effect of pertussis toxin on agonist-induced Ca2+ mobilization” value [4] of the same molecule?
Its value is “completely blocked Icatibant-induced degranulation but not Ca^2+ mobilization”.

And the “injection site pseudo-allergic drug reaction” value [5]?
Its value is “injection site pseudo-allergic drug reaction in nearly every patient”.

And the “MC degranulation via MRGPRX2 (literature)” value (MRGPRX2 (human MC))?
The value was “promotes MC degranulation via MRPGRX2”.

For LL-37, which “receptor phosphorylation, desensitization and internalization” value (MRGPRX2) is on record?
Its value is “resistant to phosphorylation, desensitization and internalization”.

What about the vaccine adjuvant activity [6] of the same molecule?
The vaccine adjuvant activity was “safe and effective vaccine adjuvant in mice”.

What about the “activation of human MC via MRGPRX2 (literature)” value (MRGPRX2 (human MC)) of the same molecule?
The value was “activate human MC”.

What does the source list for `Oc1ccc(/C=C/c2cc(O)cc(O)c2)cc1` [resveratrol]?
inhibition of Icatibant-induced degranulation, LAD2 ([7]; Icatibant 20 μg/mL): significant (p≤ 0.05 and p≤ 0.001) inhibition; inhibition of compound 48/80- and AG-30/5C-induced degranulation, LAD2 ([7]; compound 48/80 1 μg/mL or AG-30/5C 1 μM): significantly (p ≤0.05, 0.01 and 0.001) reduced degranulation; effect on AG-30/5C Tango response ([8]; AG-30/5C 10 μM overnight): no effect on Tango; inhibition of compound 48/80-induced β-arrestin gene expression (Tango) ([8]; compound 48/80 3.0, 10 and 20 μg/mL overnight): significant (p≤ 0.01 and p≤ 0.001) inhibition; inhibition of constitutive MRGPRX2-mediated Tango ([2]; NIH Clinical Collection library (NCC-1) screen): inhibitor of constitutive MRGPRX2-mediated Tango; inhibition of IgE-mediated MC degranulation [9]: activates sirtuin 1 (sirt1) to inhibit IgE-mediated MC degranulation; inhibition of Icatibant-induced degranulation, RBL-MRGPRX2 ([3]; resveratrol 100 μM, 5 min, Icatibant 20 μg/mL, 30 min): significant (p≤ 0.05 and p≤ 0.001) inhibition; inhibition of compound 48/80- and AG-30/5C-induced degranulation, RBL-MRGPRX2 ([3]; resveratrol 100 μM, 5 min, compound 48/80 1 μg/mL or AG-30/5C 1 μM, 30 min): significantly (p ≤0.05, 0.01 and 0.001) reduced degranulation

What does the source list for `CC(C)[C@H]1CC[C@H](C(=O)N[C@H](Cc2ccccc2)C(=O)O)CC1` [nateglinide]?
Ca2+ mobilization via MRGPRX4 [10]: causes an increase in Ca^2+ mobilization; β-arrestin-mediated gene expression via MRGPRX4 (Tango), in words ([11]; AG-30/5C 10 μM, compound 48/80 30 μg/mL): induces β-arrestin-mediated gene expression; increase in β-arrestin-mediated gene expression via MRGPRX4 [11]: > 100 fold

With “human β-defensin 3: host defense peptide (GIINTLQKYYCRVRGGRCAVLSCLPKEEQIGKCSTRGRKCCRRKK; ends and bridges not checked; cysteine pairing not given here; UniProt P81534 23-67, looked up)” as the molecule, how does the “effect of PTx on MC degranulation and Ca2+ mobilization (literature)” value (MRGPRX2 (human MC)) read?
Its value is “inhibits MC degranulation in response to host defense peptide, human β-defensin 3 without affecting Ca^2+ mobilization”.
